Assay results: ChEMBL document CHEMBL1153726, “Synthesis and anticancer activity of sclerophytin-inspired hydroisobenzofurans” (Bioorg Med Chem Lett, 2009)

Legend:
Assay type in all cases: functional
SK-MEL-2 = assay: Growth inhibition of human SK-MEL-2 cells at 10 nM after 96 hrs by MTT assay; design: scale not given: the % may be the effect or the level left
TK-10 = assay: Growth inhibition of human TK10 cells after 96 hrs by MTT assay; details: TK-10, 96 h
Procedure, shortened: (§1)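 Tested in the NCI 60-cell-line panel in five-dose format; GI50 and LC50 values reported for each cell line.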

U-251 = assay: Growth inhibition of human U251 cells at 1 nM after 96 hrs by MTT assay; design: scale not given: the % may be the effect or the level left
[1] = Growth inhibition of human […] cells after 96 hrs by MTT assay; procedure, shortened: as §1
HCC 2998 = assay: Growth inhibition of human HCC2998 cells at 1 uM after 96 hrs by MTT assay; design: scale not given: the % may be the effect or the level left
T47D [2] = assay: Growth inhibition of human T47D cells at 1 nM after 96 hrs by MTT assay; design: scale not given: the % may be the effect or the level left
RXF 393 = assay: Growth inhibition of human RXF393 cells at 1 nM after 96 hrs by MTT assay; design: scale not given: the % may be the effect or the level left
MDA-MB-468 = assay: Growth inhibition of human MDA-MB-468 cells at 1 uM after 96 hrs by MTT assay; design: scale not given: the % may be the effect or the level left
T47D [3] = assay: Growth inhibition of human T47D cells at 1 uM after 96 hrs by MTT assay; design: scale not given: the % may be the effect or the level left
OVCAR-4 = assay: Growth inhibition of human OVCAR4 cells after 96 hrs by MTT assay; details: OVCAR-4, 96 h; procedure, shortened: as §1
CAKI-1 = assay: Growth inhibition of human Caki1 cells at 10 nM after 96 hrs by MTT assay; design: scale not given: the % may be the effect or the level left
SNB-75 = assay: Growth inhibition of human SNB75 cells after 96 hrs by MTT assay; details: SNB-75, 96 h; procedure, shortened: as §1
MCF7 = assay: Growth inhibition of human MCF7 cells at 100 nM after 96 hrs by MTT assay; design: scale not given: the % may be the effect or the level left
ACHN [4] = assay: Growth inhibition of human ACHN cells at 100 nM after 96 hrs by MTT assay; design: scale not given: the % may be the effect or the level left
NCI-H23 = assay: Growth inhibition of human NCI-H23 cells at 1 uM after 96 hrs by MTT assay; design: scale not given: the % may be the effect or the level left
SNB-19 = assay: Growth inhibition of human SNB19 cells after 96 hrs by MTT assay; details: SNB-19, 96 h; procedure, shortened: as §1
786-0 = assay: Growth inhibition of human 786-0 cells at 100 nM after 96 hrs by MTT assay; design: scale not given: the % may be the effect or the level left
SF-539 = assay: Growth inhibition of human SF539 cells at 10 nM after 96 hrs by MTT assay; design: scale not given: the % may be the effect or the level left
EKVX = assay: Growth inhibition of human EKVX cells at 10 nM after 96 hrs by MTT assay; design: scale not given: the % may be the effect or the level left
SK-MEL-5 = assay: Growth inhibition of human SK-MEL-5 cells after 96 hrs by MTT assay; details: SK-MEL-5, 96 h; procedure, shortened: as §1
SF-268 = assay: Growth inhibition of human SF268 cells at 10 nM after 96 hrs by MTT assay; design: scale not given: the % may be the effect or the level left
ACHN [5] = assay: Growth inhibition of human ACHN cells at 1 nM after 96 hrs by MTT assay; design: scale not given: the % may be the effect or the level left
HOP-92 = assay: Growth inhibition of human HOP92 cells at 100 nM after 96 hrs by MTT assay; design: scale not given: the % may be the effect or the level left
UO-31 = assay: Growth inhibition of human UO31 cells at 100 nM after 96 hrs by MTT assay; design: scale not given: the % may be the effect or the level left
HT-29 = assay: Growth inhibition of human HT-29 cells at 1 uM after 96 hrs by MTT assay; design: scale not given: the % may be the effect or the level left
[6] = read-out: LC50 (the source's name)
[7] = read-out: Log10GI50 (converted)
[8] = read-out: Log10LC50 (converted)

Compound: C=C(C)[C@H]1CC=C(C)C2=CO[C@@H](c3ccccc3F)[C@@H]21
- Activity (SK-MEL-2): 82%
- GI50 (TK-10; read-out: GI50): 8.93 µM
- CC50 (TK-10; [6]): 88.9 µM
- GI50 (TK-10; [7]): 8.91 µM
- CC50 (TK-10; [8]): 89.1 µM
- TGI (TK-10; read-out: Log10TGI (converted)): 28.8 µM
- TGI (TK-10; read-out: TGI): 29.1 µM
- Activity (U-251): 98%
- GI50 ([1]; read-out: GI50): 0.148 µM
- CC50 [1, 6]: 9.36 µM
- GI50 [1, 7]: 0.148 µM
- CC50 [1, 8]: 9.33 µM
- TGI ([1]; read-out: Log10TGI (converted)): 2 µM
- TGI ([1]; read-out: TGI): 2.01 µM
- Activity (HCC 2998): 39%
- Activity (T47D [2]): 98%
- Activity (RXF 393): 94%
- Activity (MDA-MB-468): 11%
- Activity (T47D [3]): 2%
- GI50 (OVCAR-4; read-out: GI50): 4.1 µM
- CC50 (OVCAR-4; [6]): 86.6 µM
- GI50 (OVCAR-4; [7]): 4.07 µM
- CC50 (OVCAR-4; [8]): 87.1 µM
- TGI (OVCAR-4; read-out: Log10TGI (converted)): 24 µM
- TGI (OVCAR-4; read-out: TGI): 23.7 µM
- Activity (CAKI-1): 93%
- GI50 (SNB-75; read-out: GI50): 4.94 µM
- LC50 (SNB-75; read-out: LC50): 56.9 µM
- GI50 (SNB-75; [7]): 4.9 µM
- LC50 (SNB-75; [8]): 57.5 µM
- TGI (SNB-75; read-out: Log10TGI (converted)): 20.4 µM
- TGI (SNB-75; read-out: TGI): 20.5 µM
- Activity (MCF7): 83%
- Activity (ACHN [4]): 97%
- Activity (NCI-H23): 34%
- GI50 (SNB-19; read-out: GI50): 10.7 µM
- CC50 (SNB-19; [6]): 47.4 µM
- GI50 (SNB-19; [7]): 10.7 µM
- CC50 (SNB-19; [8]): 47.9 µM
- TGI (SNB-19; read-out: Log10TGI (converted)): 22.4 µM
- TGI (SNB-19; read-out: TGI): 22.5 µM
- Activity (786-0): 89%
- Activity (SF-539): 90%
- Activity (EKVX): 93%
- GI50 (SK-MEL-5; read-out: GI50): 2.48 µM
- CC50 (SK-MEL-5; [6]): 38.6 µM
- GI50 (SK-MEL-5; [7]): 2.51 µM
- CC50 (SK-MEL-5; [8]): 38.9 µM
- TGI (SK-MEL-5; read-out: Log10TGI (converted)): 14.8 µM
- TGI (SK-MEL-5; read-out: TGI): 14.9 µM
- Activity (SF-268): 94%
- Activity (ACHN [5]): 96%
- Activity (HOP-92): 43%
- Activity (UO-31): 81%
- Activity (HT-29): 22%
